Data reported in ChEMBL document CHEMBL1155278, “3,4-Diaryl-isoxazoles and -imidazoles as potent dual inhibitors of p38alpha mitogen activated protein kinase and casein kinase 1delta” (J Med Chem, 2009).

How the values were obtained:
[1] = biological target: Mitogen-activated protein kinase 1 (Homo sapiens) (UniProt P28482); experiment: Inhibition of ERK2 assessed as residual activity at 0.1 uM by Cherenkov counting relative to control
Summary of the method: (§1)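 Single-concentration screen at 0.1 µM across a panel of 76 protein kinases. Each kinase was run at an ATP concentration approximating its ATP Km. Results are % mean residual activity versus control assays without compound (n = 3 ± SD).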

[2] = biological target: Mitogen-activated protein kinase 12 (Homo sapiens) (UniProt P53778); experiment: Inhibition of p38-gamma assessed as residual activity at 0.1 uM by Cherenkov counting relative to control
Summary of the method: (§2)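 Single-concentration screen at 0.1 μM in a 76-kinase panel. ATP for each kinase was set near its Km for ATP. Residual activity is given as a percentage of control assays without compound, mean of n = 3 ± SD.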

[3] = biological target: Dual specificity mitogen-activated protein kinase kinase 1 (Homo sapiens) (UniProt Q02750); experiment: Inhibition of MKK1 assessed as residual activity at 0.1 uM by Cherenkov counting relative to control in presence of 5 uM ATP
Dual specificity mitogen-activated protein kinase kinase 1 (Homo sapiens), sequence (Q02750 whole entry): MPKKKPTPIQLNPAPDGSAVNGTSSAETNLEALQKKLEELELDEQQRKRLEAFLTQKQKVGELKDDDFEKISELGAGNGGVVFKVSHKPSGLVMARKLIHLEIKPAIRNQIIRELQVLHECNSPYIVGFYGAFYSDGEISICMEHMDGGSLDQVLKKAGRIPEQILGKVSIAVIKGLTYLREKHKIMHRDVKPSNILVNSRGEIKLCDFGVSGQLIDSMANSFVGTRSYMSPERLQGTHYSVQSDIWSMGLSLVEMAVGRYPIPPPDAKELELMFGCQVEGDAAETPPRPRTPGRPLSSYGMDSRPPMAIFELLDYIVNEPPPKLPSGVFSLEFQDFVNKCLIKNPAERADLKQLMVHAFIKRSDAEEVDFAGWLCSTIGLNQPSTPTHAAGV
Summary of the method: (§3)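 Single-concentration selectivity screen at 0.1 μM against a panel of 76 protein kinases. Each kinase was run at an ATP level approximating its Km for ATP. Output is mean residual activity as % of the control assay without compound, n = 3 ± SD.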

[4] = biological target: Mitogen-activated protein kinase 15 (Homo sapiens) (UniProt Q8TD08); experiment: Inhibition of ERK8 assessed as residual activity at 0.1 uM by Cherenkov counting relative to control in presence of 5 uM ATP; summary of the method: as §1
Mitogen-activated protein kinase 15 (Homo sapiens), sequence (Q8TD08 whole entry): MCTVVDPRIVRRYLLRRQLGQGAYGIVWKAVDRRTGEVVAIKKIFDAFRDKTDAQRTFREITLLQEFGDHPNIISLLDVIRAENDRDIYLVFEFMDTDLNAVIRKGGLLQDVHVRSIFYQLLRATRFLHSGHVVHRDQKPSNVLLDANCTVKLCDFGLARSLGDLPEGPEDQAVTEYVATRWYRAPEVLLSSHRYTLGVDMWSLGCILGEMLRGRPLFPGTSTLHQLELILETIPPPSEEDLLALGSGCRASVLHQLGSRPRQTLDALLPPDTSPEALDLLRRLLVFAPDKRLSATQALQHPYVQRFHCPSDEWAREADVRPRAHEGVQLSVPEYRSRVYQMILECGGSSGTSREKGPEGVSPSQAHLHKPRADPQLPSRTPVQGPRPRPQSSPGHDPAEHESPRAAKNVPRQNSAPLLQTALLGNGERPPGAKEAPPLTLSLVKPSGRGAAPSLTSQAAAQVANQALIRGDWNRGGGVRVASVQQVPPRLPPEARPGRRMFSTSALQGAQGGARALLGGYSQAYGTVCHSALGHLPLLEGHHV

[5] = biological target: MAP kinase-activated protein kinase 2 (Homo sapiens) (UniProt P49137); experiment: Inhibition of MAPKAPK2 assessed as residual activity at 0.1 uM by Cherenkov counting relative to control in presence of 20 uM ATP; summary of the method: as §3
MAP kinase-activated protein kinase 2 (Homo sapiens), sequence (P49137 whole entry, looked up): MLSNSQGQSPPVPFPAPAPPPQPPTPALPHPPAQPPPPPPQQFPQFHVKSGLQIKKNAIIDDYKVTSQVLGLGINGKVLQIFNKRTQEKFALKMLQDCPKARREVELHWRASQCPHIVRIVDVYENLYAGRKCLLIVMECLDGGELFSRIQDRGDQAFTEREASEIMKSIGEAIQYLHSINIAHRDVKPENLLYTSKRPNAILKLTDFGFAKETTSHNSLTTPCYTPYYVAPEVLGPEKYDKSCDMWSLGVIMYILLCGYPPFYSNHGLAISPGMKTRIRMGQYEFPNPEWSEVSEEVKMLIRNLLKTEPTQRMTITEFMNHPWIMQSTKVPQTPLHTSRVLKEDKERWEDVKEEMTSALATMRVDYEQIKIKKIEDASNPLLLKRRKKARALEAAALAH

[6] = biological target: Glycogen synthase kinase-3 beta (Homo sapiens) (UniProt P49841); experiment: Inhibition of GSK3-beta assessed as residual activity at 0.1 uM by Cherenkov counting relative to control in presence of 5 uM ATP; summary of the method: as §1
[7] = biological target: Rho-associated protein kinase 2 (Homo sapiens) (UniProt O75116); experiment: Inhibition of ROCK2 assessed as residual activity at 0.1 uM by Cherenkov counting relative to control in presence of 20 uM ATP; summary of the method: as §2
Rho-associated protein kinase 2 (Homo sapiens), sequence (O75116 whole entry, looked up): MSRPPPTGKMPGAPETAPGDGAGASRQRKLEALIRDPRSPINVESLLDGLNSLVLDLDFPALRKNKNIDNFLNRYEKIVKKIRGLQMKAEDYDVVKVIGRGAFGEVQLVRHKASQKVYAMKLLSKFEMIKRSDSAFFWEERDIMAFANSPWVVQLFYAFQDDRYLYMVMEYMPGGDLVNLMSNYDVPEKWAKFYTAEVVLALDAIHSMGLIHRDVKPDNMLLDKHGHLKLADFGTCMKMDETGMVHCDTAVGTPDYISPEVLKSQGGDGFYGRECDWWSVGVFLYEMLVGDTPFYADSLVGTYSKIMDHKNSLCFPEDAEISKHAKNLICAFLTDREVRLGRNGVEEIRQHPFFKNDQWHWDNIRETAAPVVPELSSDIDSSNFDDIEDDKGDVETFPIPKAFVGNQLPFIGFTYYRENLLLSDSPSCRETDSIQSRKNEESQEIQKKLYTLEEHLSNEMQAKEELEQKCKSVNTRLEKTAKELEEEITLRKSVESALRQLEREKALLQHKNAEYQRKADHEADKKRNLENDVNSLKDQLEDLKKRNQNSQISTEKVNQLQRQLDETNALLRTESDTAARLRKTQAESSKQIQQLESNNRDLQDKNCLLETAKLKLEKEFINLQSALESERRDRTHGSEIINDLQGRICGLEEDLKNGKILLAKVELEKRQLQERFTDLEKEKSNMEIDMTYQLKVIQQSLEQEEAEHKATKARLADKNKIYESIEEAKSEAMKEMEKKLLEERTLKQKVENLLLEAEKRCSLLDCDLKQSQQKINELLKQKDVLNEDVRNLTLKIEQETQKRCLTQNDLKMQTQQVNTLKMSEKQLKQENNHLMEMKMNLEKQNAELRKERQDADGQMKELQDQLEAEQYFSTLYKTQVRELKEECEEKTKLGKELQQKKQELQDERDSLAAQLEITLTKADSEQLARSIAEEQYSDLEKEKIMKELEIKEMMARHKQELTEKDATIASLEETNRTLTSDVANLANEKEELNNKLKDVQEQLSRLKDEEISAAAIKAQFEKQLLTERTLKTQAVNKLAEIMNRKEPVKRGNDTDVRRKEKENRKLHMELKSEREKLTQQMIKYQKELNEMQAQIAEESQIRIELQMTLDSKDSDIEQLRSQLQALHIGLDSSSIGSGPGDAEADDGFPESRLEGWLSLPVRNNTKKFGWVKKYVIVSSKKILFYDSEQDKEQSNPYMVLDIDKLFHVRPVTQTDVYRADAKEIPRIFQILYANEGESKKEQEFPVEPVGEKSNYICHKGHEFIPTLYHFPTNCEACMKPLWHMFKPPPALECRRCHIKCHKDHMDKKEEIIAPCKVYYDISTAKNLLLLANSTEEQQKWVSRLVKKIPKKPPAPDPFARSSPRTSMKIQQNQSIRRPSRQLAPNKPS

[8] = biological target: T1, Serine/threonine-protein kinase TBK1 (Homo sapiens) (UniProt Q9UHD2); experiment: Inhibition of TBK1 assessed as residual activity at 0.1 uM by Cherenkov counting relative to control in presence of 50 uM ATP; summary of the method: as §2
T1 sequence (whole entry): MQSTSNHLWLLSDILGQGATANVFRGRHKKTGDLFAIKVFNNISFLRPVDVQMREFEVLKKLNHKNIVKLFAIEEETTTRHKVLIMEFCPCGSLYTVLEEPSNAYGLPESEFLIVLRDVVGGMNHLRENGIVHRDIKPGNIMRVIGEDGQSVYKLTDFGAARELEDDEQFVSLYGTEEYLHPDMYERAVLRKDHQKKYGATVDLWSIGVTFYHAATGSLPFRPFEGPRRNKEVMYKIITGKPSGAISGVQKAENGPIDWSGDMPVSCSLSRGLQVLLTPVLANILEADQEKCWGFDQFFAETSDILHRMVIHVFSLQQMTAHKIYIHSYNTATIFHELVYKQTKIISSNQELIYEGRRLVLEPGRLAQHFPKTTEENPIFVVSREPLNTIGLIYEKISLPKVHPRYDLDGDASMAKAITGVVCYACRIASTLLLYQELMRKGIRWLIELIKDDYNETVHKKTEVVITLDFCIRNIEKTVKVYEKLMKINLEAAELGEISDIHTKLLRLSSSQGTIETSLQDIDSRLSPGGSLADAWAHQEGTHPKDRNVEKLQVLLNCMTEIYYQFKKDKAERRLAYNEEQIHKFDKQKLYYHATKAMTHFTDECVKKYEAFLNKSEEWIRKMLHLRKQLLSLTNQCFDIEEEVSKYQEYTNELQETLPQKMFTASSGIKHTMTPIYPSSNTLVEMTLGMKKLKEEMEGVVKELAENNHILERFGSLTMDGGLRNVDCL

[9] = biological target: Serine/threonine-protein kinase PAK 5 (Homo sapiens) (UniProt Q9P286); experiment: Inhibition of PAK5 assessed as residual activity at 10 uM by Cherenkov counting relative to control in presence of 20 uM ATP
[10] = biological target: Serine/threonine-protein kinase PAK 4 (Homo sapiens) (UniProt O96013); experiment: Inhibition of PAK4 assessed as residual activity at 10 uM by Cherenkov counting relative to control in presence of 5 uM ATP
Serine/threonine-protein kinase PAK 4 (Homo sapiens), sequence (O96013 whole entry, looked up): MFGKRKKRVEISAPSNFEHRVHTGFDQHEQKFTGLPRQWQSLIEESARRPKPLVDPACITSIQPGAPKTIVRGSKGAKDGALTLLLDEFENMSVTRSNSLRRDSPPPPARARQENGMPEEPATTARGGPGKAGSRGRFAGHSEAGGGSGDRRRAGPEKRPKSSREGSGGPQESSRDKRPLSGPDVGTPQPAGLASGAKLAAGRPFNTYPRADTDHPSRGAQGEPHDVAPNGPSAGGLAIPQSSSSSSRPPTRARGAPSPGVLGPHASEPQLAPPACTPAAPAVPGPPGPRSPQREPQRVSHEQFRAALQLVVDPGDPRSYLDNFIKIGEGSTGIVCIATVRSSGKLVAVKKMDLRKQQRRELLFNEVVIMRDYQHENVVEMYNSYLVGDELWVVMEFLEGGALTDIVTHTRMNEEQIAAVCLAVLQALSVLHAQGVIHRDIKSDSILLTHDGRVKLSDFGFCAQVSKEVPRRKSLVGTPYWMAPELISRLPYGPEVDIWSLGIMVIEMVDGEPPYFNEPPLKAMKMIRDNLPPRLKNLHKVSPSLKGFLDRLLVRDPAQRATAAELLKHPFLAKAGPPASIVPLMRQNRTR

[11] = biological target: Ribosomal protein S6 kinase alpha-5 (Homo sapiens) (UniProt O75582); experiment: Inhibition of MSK1 assessed as residual activity at 10 uM by Cherenkov counting relative to control in presence of 20 uM ATP
[12] = biological target: Dual specificity mitogen-activated protein kinase kinase 1 (Homo sapiens) (UniProt Q02750); experiment: Inhibition of MKK1 assessed as residual activity at 10 uM by Cherenkov counting relative to control in presence of 5 uM ATP
[13] = Inhibition of PKA assessed as residual activity at 10 uM by Cherenkov counting relative to control in presence of 20 uM ATP
Summary of the method: (§4)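 Single-concentration profiling at 10 μM in a 78-kinase panel. Kinase activity is expressed as a percentage of control assays run without compound.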

[14] = biological target: Ribosomal protein S6 kinase alpha-1 (Homo sapiens) (UniProt Q15418); experiment: Inhibition of RSK1 assessed as residual activity at 10 uM by Cherenkov counting relative to control; summary of the method: as §4
[15] = biological target: Insulin receptor-related protein (Homo sapiens) (UniProt P14616); experiment: Inhibition of IRR assessed as residual activity at 10 uM by Cherenkov counting relative to control in presence of 5 uM ATP
Insulin receptor-related protein (Homo sapiens), sequence (P14616 27-742 limits assumed): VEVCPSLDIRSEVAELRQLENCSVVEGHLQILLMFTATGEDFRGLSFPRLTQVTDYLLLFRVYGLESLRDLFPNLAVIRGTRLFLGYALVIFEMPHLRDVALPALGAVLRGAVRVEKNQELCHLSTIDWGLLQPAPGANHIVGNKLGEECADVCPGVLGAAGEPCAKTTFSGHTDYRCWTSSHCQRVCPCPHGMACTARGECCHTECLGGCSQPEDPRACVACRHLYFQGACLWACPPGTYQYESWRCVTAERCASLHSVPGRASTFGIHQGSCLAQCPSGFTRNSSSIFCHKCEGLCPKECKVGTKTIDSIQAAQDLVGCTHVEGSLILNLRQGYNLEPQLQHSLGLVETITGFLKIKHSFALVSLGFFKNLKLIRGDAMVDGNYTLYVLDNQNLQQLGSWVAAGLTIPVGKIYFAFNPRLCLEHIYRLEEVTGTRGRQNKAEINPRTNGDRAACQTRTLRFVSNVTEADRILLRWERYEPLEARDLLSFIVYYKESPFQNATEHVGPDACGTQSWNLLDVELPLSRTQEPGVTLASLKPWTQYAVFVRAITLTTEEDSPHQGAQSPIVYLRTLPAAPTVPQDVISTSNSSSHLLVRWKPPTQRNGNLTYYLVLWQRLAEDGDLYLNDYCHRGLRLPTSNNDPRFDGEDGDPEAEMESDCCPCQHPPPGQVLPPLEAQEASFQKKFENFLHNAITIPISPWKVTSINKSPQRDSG
Insulin receptor-related protein (Homo sapiens), sequence (P14616 747-1297 limits assumed): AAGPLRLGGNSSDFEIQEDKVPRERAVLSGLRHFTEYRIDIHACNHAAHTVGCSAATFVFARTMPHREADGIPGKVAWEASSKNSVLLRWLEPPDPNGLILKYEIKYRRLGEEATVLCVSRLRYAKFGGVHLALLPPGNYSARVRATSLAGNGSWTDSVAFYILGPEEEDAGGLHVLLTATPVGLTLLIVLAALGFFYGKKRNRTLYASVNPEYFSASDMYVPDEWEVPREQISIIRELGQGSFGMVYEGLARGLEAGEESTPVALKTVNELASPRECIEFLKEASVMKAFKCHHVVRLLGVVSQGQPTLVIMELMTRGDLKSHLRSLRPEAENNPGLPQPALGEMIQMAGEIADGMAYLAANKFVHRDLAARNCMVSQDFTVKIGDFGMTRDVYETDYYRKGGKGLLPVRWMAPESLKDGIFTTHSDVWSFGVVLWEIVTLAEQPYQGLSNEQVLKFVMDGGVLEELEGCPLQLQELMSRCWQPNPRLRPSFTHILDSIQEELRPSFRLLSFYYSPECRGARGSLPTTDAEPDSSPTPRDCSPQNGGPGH

Mitogen-activated protein kinase 1 (Homo sapiens), sequence (P28482 whole entry): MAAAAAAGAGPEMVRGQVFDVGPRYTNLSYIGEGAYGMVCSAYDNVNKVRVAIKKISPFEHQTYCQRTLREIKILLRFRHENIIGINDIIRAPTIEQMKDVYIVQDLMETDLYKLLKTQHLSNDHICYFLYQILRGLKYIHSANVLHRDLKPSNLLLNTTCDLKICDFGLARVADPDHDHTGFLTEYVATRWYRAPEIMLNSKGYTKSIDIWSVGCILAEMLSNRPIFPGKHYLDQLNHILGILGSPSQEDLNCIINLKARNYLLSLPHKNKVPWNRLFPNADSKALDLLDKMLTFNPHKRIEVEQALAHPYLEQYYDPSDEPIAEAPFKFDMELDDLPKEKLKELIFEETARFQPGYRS

Structure (SMILES)	Activity [1]	Activity [2]	Activity [3]	Activity [4]	Activity [5]	Activity [6]	Activity [7]	Activity [8]	Activity [9]	Activity [10]	Activity [11]	Activity [12]	Activity [13]	Activity [14]	Activity [15]
COc1ccc(/C=C/C(=O)Nc2cc(-c3[nH]c(SC)nc3-c3ccc(F)cc3)ccn2)c(OC)c1	91%	84%	27%	83%	82%	81%	81%	103%							
COc1ccc(/C=C/C(=O)Nc2cc(-c3[nH]c([S+](C)[O-])nc3-c3ccc(F)cc3)ccn2)c(OC)c1 (stereo not given)	93%	97%	18%	88%	78%	101%	88%	106%							
CC(C)c1noc(-c2ccc(F)cc2)c1-c1ccncc1									94%	107%	113%	88%	90%	83%	94%
CC(C)c1onc(-c2ccc(F)cc2)c1-c1ccncc1									98%	106%	95%	76%	28%	79%	93%
